According to ChEMBL document CHEMBL1649383, “Mode of action of epoxyphomalins A and B and characterization of related metabolites from the marine-derived fungus Paraconiothyrium sp” (J Nat Prod, 2010):
≈ marks a conversion by molar mass, not a printed value.

What was measured:
[1] = Cytotoxicity against human HNXF 536L cells at 0.1 ug/ml relative to control; format: functional
[2] = Cytotoxicity against human LXFL 1121L cells at 10 ug/ml relative to control; format: functional
[3] = Cytotoxicity against human MAXF 401NL cells at 0.1 ug/ml relative to control; format: functional
[4] = Cytotoxicity against human HNXF 536L cells at 0.001 ug/ml relative to control; format: functional
[5] = Cytotoxicity against human PC3M cells at 0.1 ug/ml relative to control; format: functional, PC-3M
T-24 [6] = experiment: Cytotoxicity against human T24 cells at 0.001 ug/ml relative to control; format: functional
[7] = Cytotoxicity against human UXF 1138L cells; format: functional, cell-based
Outline: (§1)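 Monolayer cell survival and proliferation assay run across a panel of 36 human tumor cell lines, with IC50 determined from the resulting growth data.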

[8] = Cytotoxicity against human MEXF 520L cells at 1 ug/ml relative to control; format: functional
T-24 [9] = experiment: Cytotoxicity against human T24 cells at 0.01 ug/ml relative to control; format: functional
[10] = Cytotoxicity against human PAXF 1657L cells; format: functional, cell-based; outline: as §1
[11] = Cytotoxicity against human LXFL 529L cells; format: functional, cell-based
Outline: (§2)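 Monolayer cell survival and proliferation assay run across a panel of 36 human tumour cell lines; IC50 values determined.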

[12] = Cytotoxicity against human UXF 1138L cells at 10 ug/ml relative to control; format: functional
[13] = Cytotoxicity against human MAXF 401NL cells; format: functional, cell-based; outline: as §2
MCF7 [14] = experiment: Cytotoxicity against human MCF7 cells at 0.1 ug/ml relative to control; format: functional
CWR22R [15] = experiment: Cytotoxicity against human 22Rv1 cells at 0.001 ug/ml relative to control; format: functional
[16] = Cytotoxicity against human LXFA 629L cells at 0.01 ug/ml relative to control; format: functional
LNCaP [17] = experiment: Cytotoxicity against human LNCAP cells at 1 ug/ml relative to control; format: functional
[18] = Cytotoxicity against human MEXF 462NL cells at 1 ug/ml relative to control; format: functional
[19] = Cytotoxicity against human CNXF 498NL cells at 10 ug/ml relative to control; format: functional
[20] = Cytotoxicity against human MEXF 520L cells at 10 ug/ml relative to control; format: functional
[21] = Cytotoxicity against human UXF 1138L cells at 0.01 ug/ml relative to control; format: functional
T-24 [22] = experiment: Cytotoxicity against human T24 cells at 0.1 ug/ml relative to control; format: functional
[23] = Cytotoxicity against human RXF 486L cells; format: functional, cell-based; outline: as §1
[24] = Cytotoxicity against human MEXF 394NL cells at 1 ug/ml relative to control; format: functional
[25] = Cytotoxicity against human LXFA 526L cells at 0.1 ug/ml relative to control; format: functional
[26] = Cytotoxicity against human HNXF 536L cells at 10 ug/ml relative to control; format: functional
[27] = Cytotoxicity against human MEXF 520L cells at 0.01 ug/ml relative to control; format: functional
[28] = Cytotoxicity against human MEXF 462NL cells; format: functional, cell-based; outline: as §1
[29] = Cytotoxicity against human RXF 944L cells at 1 ug/ml relative to control; format: functional
[30] = Cytotoxicity against human MEXF 276L cells at 0.001 ug/ml relative to control; format: functional, MEXF276L
[31] = Cytotoxicity against human LXFA 526L cells at 10 ug/ml relative to control; format: functional
[32] = Cytotoxicity against human LXFL 1121L cells at 0.001 ug/ml relative to control; format: functional
[33] = Cytotoxicity against human RXF 393NL cells at 0.1 ug/ml relative to control; format: functional
MCF7 [34] = experiment: Cytotoxicity against human MCF7 cells at 0.01 ug/ml relative to control; format: functional
[35] = Cytotoxicity against human PC3M cells at 10 ug/ml relative to control; format: functional, PC-3M
[36] = Cytotoxicity against human OVXF 1619L cells at 1 ug/ml relative to control; format: functional
[37] = Cytotoxicity against human LXFL 529L cells at 1 ug/ml relative to control; format: functional
[38] = Cytotoxicity against human MAXF 401NL cells at 1 ug/ml relative to control; format: functional
[39] = Cytotoxicity against human UXF 1138L cells at 0.001 ug/ml relative to control; format: functional
[40] = Cytotoxicity against human RXF 944L cells at 0.01 ug/ml relative to control; format: functional
LNCaP [41] = experiment: Cytotoxicity against human LNCAP cells at 0.001 ug/ml relative to control; format: functional
[42] = Cytotoxicity against human LXFA 526L cells at 0.001 ug/ml relative to control; format: functional
[43] = Cytotoxicity against human MEXF 394NL cells at 0.001 ug/ml relative to control; format: functional
[44] = Cytotoxicity against human RXF 1781L cells at 0.1 ug/ml relative to control; format: functional
[45] = Cytotoxicity against human RXF 486L cells at 0.001 ug/ml relative to control; format: functional
HT-29 = experiment: Cytotoxicity against human HT-29 cells; format: functional, cell-based
Outline: (§3)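 Monolayer cell survival and proliferation assay, run within a panel of 36 human tumor cell lines; IC50 determined per cell line.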

[46] = Cytotoxicity against human RXF 1781L cells at 0.001 ug/ml relative to control; format: functional
[47] = Cytotoxicity against human OVXF 899L cells at 0.001 ug/ml relative to control; format: functional
[48] = Cytotoxicity against human RXF 944L cells at 0.001 ug/ml relative to control; format: functional
[49] = Cytotoxicity against human MEXF 514L cells at 1 ug/ml relative to control; format: functional
[50] = Cytotoxicity against human RXF 944L cells at 10 ug/ml relative to control; format: functional
[51] = Cytotoxicity against human LXFA 289L cells at 0.001 ug/ml relative to control; format: functional
[52] = Cytotoxicity against human PXF 1752L cells at 0.1 ug/ml relative to control; format: functional
PANC-1 = experiment: Cytotoxicity against human PANC1 cells at 0.01 ug/ml relative to control; format: functional
CWR22R [53] = experiment: Cytotoxicity against human 22Rv1 cells; format: functional, cell-based; outline: as §3
[54] = Cytotoxicity against human MEXF 462NL cells at 10 ug/ml relative to control; format: functional

C=C1[C@@H](O)[C@H]2O[C@@]2(C[C@H]2C(C)=CC[C@H]3C(C)(C)CCC[C@]23C)[C@@H](O)[C@H]1O [EPOXYPHOLAMIN D]
Activity [1]: 98% | Activity [2]: 5% | Activity [3]: 110% | Activity [4]: 79% | Activity [5]: 73% | Activity (T-24 [6]): 100% | IC50 [7]: 6.15 µM | IC70 [7]: 4.64 µg/mL (≈ 12.8 µM) | IC90 [7]: 9.64 µg/mL (≈ 26.6 µM) | Activity [8]: 86% | Activity (T-24 [9]): 97% | IC50 [10]: 6.32 µM | IC70 [10]: 4.7 µg/mL (≈ 13 µM) | IC90 [10]: 9.65 µg/mL (≈ 26.6 µM) | IC50 [11]: 8.58 µM | IC70 [11]: 5.95 µg/mL (≈ 16.4 µM) | IC90 [11]: 11.4 µg/mL (≈ 31.4 µM) | Activity [12]: 9% | IC50 [13]: 2.57 µM | IC70 [13]: 3.16 µg/mL (≈ 8.72 µM) | IC90 [13]: 11.4 µg/mL (≈ 31.3 µM) | Activity (MCF7 [14]): 96% | Activity (CWR22R [15]): 92% | Activity [16]: 87% | Activity (LNCaP [17]): 136% | Activity [18]: 68% | Activity [19]: 4% | Activity [20]: 5% | Activity [21]: 107% | Activity (T-24 [22]): 104% | IC50 [23]: 7.67 µM | IC70 [23]: 5.27 µg/mL (≈ 14.5 µM) | IC90 [23]: 10 µg/mL (≈ 27.6 µM) | Activity [24]: 78% | Activity [25]: 115% | Activity [26]: 5% | Activity [27]: 96% | IC50 [28]: 5.79 µM | IC70 [28]: 4.77 µg/mL (≈ 13.2 µM) | IC90 [28]: 10.9 µg/mL (≈ 30 µM) | Activity [29]: 102% | Activity [30]: 98% | Activity [31]: 19% | Activity [32]: 116% | Activity [33]: 134% | Activity (MCF7 [34]): 102% | Activity [35]: 5% | Activity [36]: 103% | Activity [37]: 85% | Activity [38]: 48% | Activity [39]: 96% | Activity [40]: 138% | Activity (LNCaP [41]): 82% | Activity [42]: 109% | Activity [43]: 97% | Activity [44]: 98% | Activity [45]: 95% | IC50 (HT-29): 10.8 µM | IC70 (HT-29): 5.73 µg/mL (≈ 15.8 µM) | IC90 (HT-29): 8.41 µg/mL (≈ 23.2 µM) | Activity [46]: 98% | Activity [47]: 103% | Activity [48]: 150% | Activity [49]: 115% | Activity [50]: 14% | Activity [51]: 98% | Activity [52]: 95% | Activity (PANC-1): 92% | IC50 (CWR22R [53]): 2.48 µM | IC70 (CWR22R [53]): 3.06 µg/mL (≈ 8.45 µM) | IC90 (CWR22R [53]): 10.6 µg/mL (≈ 29.4 µM) | Activity [54]: 12%
